# According to ChEMBL document CHEMBL1122794, “[(Arylcarbonyl)oxy]propanolamines. 1. Novel beta-blockers with ultrashort duration of action” (J Med Chem, 1984):
# Legend:
# [1] = Time in which 1/2 of the initial amount disappeared in canine liver(106); assay type: ADME, […], Canis lupus familiaris; details: dog
# Summary of the method: (§1)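 1 mL of solution containing 50 µg of compound was added to 1 mL of dog or human whole blood, or to 1 mL of 33% (w/v) canine liver homogenate. They were assayed by HPLC on a phenyl column with 60% acetonitrile/40% 0.05 M sodium phosphate (pH 6.6) and UV detection. Half-life was read graphically from concentration versus time.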
# Adrenergic receptor beta [2] = molecular target: T1, Adrenergic receptor beta (Homo sapiens, UniProt P08588+P07550+P13945); assay: In vitro blocking of beta adrenergic receptor in guinea pig trachea; assay type: tissue-based, Cavia porcellus; details: target entry is the homologue from another species
# Canis familiaris [3] = species on record: Canis familiaris; assay: Time taken for 80% recovery at a dose of 106 microg (3-h infusion period); assay type: functional, organism-based; details: Canis lupus familiaris
# [4] = T1/2 in canine blood; assay type: ADME, […], Canis lupus familiaris; details: dog; summary of the method: as §1
# [5] = Stability at pH 7.4 and 37 degree Celsius (after 18 h); assay type: physicochemical; details: buffer
# Summary of the method: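 Chemical stability was tested in pH 7.4 buffer at 37 °C. The percentage of parent compound remaining after 18 h of incubation was recorded.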
# [6] = Time in which 1/2 of the initial amount disappeared in human blood.; assay type: ADME, organism-based; summary of the method: as §1
# Adrenergic receptor beta [7] = molecular target: T1, Adrenergic receptor beta; assay: In Vitro inhibition of the beta adrenergic receptor in guinea pig atria; assay type: tissue-based, Cavia porcellus; details: target entry is the homologue from another species
# [8] = t1/2 in canine liver; assay type: ADME, Canis lupus familiaris; details: dog
# Canis familiaris [9] = species on record: Canis familiaris; assay: Percent inhibition of isoproterenol induced tachycardia at a dose of 36 microg (3-h infusion period); assay type: functional, Canis lupus familiaris
# [10] = (§2) Selectivity determined by expression 10[pA2(atria) - pA2 (trachea)] in guinea pig; assay type: functional, Cavia porcellus
# Canis familiaris [11] = species on record: Canis familiaris; assay: Time taken for 80% recovery at a dose of 36 microg (3-h infusion period); assay type: functional, organism-based; details: Canis lupus familiaris
# Canis familiaris [12] = species on record: Canis familiaris; assay: Time taken for 80% recovery at a dose of 172 microg (3-h infusion period); assay type: functional, organism-based; details: Canis lupus familiaris
# [13] = as §2; assay type: functional, Cavia porcellus; remark: listed apart in the source
# Summary of the method: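 Selectivity index calculated as 10^[pA2(atria) − pA2(trachea)] from pA2 values measured in isolated guinea pig atria and trachea. A minus sign denotes β2 selectivity.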
# Canis familiaris [14] = species on record: Canis familiaris; assay: Percent inhibition of isoproterenol induced tachycardia at a dose of 4 microg (3-h infusion period); assay type: functional, Canis lupus familiaris
# Canis familiaris [15] = species on record: Canis familiaris; assay: Time taken for 80% recovery at a dose of 4 microg (3-h infusion period); assay type: functional, organism-based; details: Canis lupus familiaris
# Canis familiaris [16] = species on record: Canis familiaris; assay: Percent inhibition of isoproterenol induced tachycardia at a dose of 70 microg (3-h infusion period); assay type: functional, Canis lupus familiaris
# Canis familiaris [17] = species on record: Canis familiaris; assay: Time taken for 80% recovery at a dose of 70 microg (3-h infusion period); assay type: functional, organism-based; details: Canis lupus familiaris
# Summary of the method: (§3)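 After the infusion ended, the time to 80% recovery of the blockade was recorded as duration of action. The listed dose is the average amount infused per minute over the 3-h period, in µg/(kg min).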
# Canis familiaris [18] = species on record: Canis familiaris; assay: Percent inhibition of isoproterenol induced tachycardia at a dose of 0.59-1.26 microg (3-h infusion period); assay type: functional, Canis lupus familiaris
# Canis familiaris [19] = species on record: Canis familiaris; assay: Time taken for 80% recovery at a dose of 0.59-1.26 microg (3-h infusion period); assay type: functional, organism-based; details: Canis lupus familiaris
# Canis familiaris [20] = species on record: Canis familiaris; assay: Percent inhibition of isoproterenol induced tachycardia at a dose of 1.3 microg (3-h infusion period); assay type: functional, Canis lupus familiaris
# Canis familiaris [21] = species on record: Canis familiaris; assay: Time taken for 80% recovery at a dose of 57/122 microg (3-h infusion period); assay type: functional, organism-based; details: Canis lupus familiaris
# Canis familiaris [22] = species on record: Canis familiaris; assay: Percent inhibition of isoproterenol induced tachycardia at a dose of 57/122 microg (3-h infusion period); assay type: functional, Canis lupus familiaris
# Canis familiaris [23] = species on record: Canis familiaris; assay: Time taken for 80% recovery at a dose of 8 microg (3-h infusion period); assay type: functional, organism-based; details: Canis lupus familiaris; summary of the method: as §3
# Canis familiaris [24] = species on record: Canis familiaris; assay: Percent inhibition of isoproterenol induced tachycardia at a dose of 8 microg (3-h infusion period); assay type: functional, Canis lupus familiaris
# Canis familiaris [25] = species on record: Canis familiaris; assay: Time taken for 80% recovery at a dose of 182 microg (3-h infusion period); assay type: functional, organism-based; details: Canis lupus familiaris
# Canis familiaris [26] = species on record: Canis familiaris; assay: Percent inhibition of isoproterenol induced tachycardia at a dose of 182 microg (3-h infusion period); assay type: functional, Canis lupus familiaris
# [27] = Time in which 1/2 of the initial amount disappeared in canine liver (44); assay type: ADME, […], Canis lupus familiaris; details: dog; summary of the method: as §1
# [28] = Time in which 1/2 of the initial amount disappeared in human blood; assay type: ADME, organism-based; summary of the method: as §1
# Canis familiaris [29] = species on record: Canis familiaris; assay: Time taken for 80% recovery at a dose of 1 microg (3-h infusion period); assay type: functional, organism-based; details: Canis lupus familiaris
# Canis familiaris [30] = species on record: Canis familiaris; assay: Percent inhibition of isoproterenol induced tachycardia at a dose of 1 microg (3-h infusion period); assay type: functional, Canis lupus familiaris
# Canis familiaris [31] = species on record: Canis familiaris; assay: Percent inhibition of isoproterenol induced tachycardia at a dose of 27 microg (3-h infusion period); assay type: functional, Canis lupus familiaris
# Canis familiaris [32] = species on record: Canis familiaris; assay: Time taken for 80% recovery at a dose of 27 microg (3-h infusion period); assay type: functional, organism-based; details: Canis lupus familiaris
# Canis familiaris [33] = species on record: Canis familiaris; assay: Percent inhibition of isoproterenol induced tachycardia at a dose of 15 microg (3-h infusion period); assay type: functional, Canis lupus familiaris
# Canis familiaris [34] = species on record: Canis familiaris; assay: Time taken for 80% recovery at a dose of 15 microg (3-h infusion period); assay type: functional, organism-based; details: Canis lupus familiaris
# Canis familiaris [35] = species on record: Canis familiaris; assay: Time taken for 80% recovery at a dose of 128 microg (3-h infusion period) / 85 kg min (40-min infusion model); assay type: functional, organism-based; details: Canis lupus familiaris
# Canis familiaris [36] = species on record: Canis familiaris; assay: Percent inhibition of isoproterenol induced tachycardia at a dose of 128 microg (3-h infusion period) / 85 kg min (40-min infusion model); assay type: functional, Canis lupus familiaris
# Canis familiaris [37] = species on record: Canis familiaris; assay: Time taken for 80% recovery at a dose of 100 microg (3-h infusion period); assay type: functional, organism-based; details: Canis lupus familiaris
# Canis familiaris [38] = species on record: Canis familiaris; assay: Percent inhibition of isoproterenol induced tachycardia at a dose of 100 microg (3-h infusion period); assay type: functional, Canis lupus familiaris
SMILES,pA2 (Adrenergic receptor beta [2]),half-life [4] [min],half-life [6] [min],pA2 (Adrenergic receptor beta [7]),half-life [8] [min],Selectivity [10],other results
CC(C)NCC(O)COC(=O)c1ccccc1F (stereo unspecified),7.1,7,1.7,,,,half-life [1]: 4 min; Recovery time (Canis familiaris [3]): 25 min; remaining at 18 h [5]: 83%
CCOC(=O)NCC(C)(C)NCC(O)COC(=O)c1ccccc1F (stereo unspecified),7,8,,7.1,1,1,Inhibition (Canis familiaris [9]): 49%; Recovery time (Canis familiaris [11]): 8 min
CCCOc1ccccc1C(=O)OCC(O)CNC(C)C (stereo unspecified),7.1,,,6.6,,,Recovery time (Canis familiaris [12]): > 60 min; Selectivity [13]: -3.5
CC(C)(C)NCC(O)COC(=O)c1ccc(O)cc1 (stereo unspecified),6.5,> 180,56,7.4,> 180,9,Inhibition (Canis familiaris [14]): 71%; Recovery time (Canis familiaris [15]): > 60 min
CC(C)(C)NCC(O)COC(=O)c1ccccc1 (stereo unspecified),7.7,7.3,5.3,6.8,20,-8,Inhibition (Canis familiaris [16]): 65%; Recovery time (Canis familiaris [17]): > 60 min; remaining at 18 h [5]: 99%
CC(C)NCC(O)COC(=O)c1ccc(N)cc1 (stereo unspecified),6.6,> 180,60,6.7,> 180,1,Inhibition (Canis familiaris [18]): 80%; Recovery time (Canis familiaris [19]): > 60 min
CC(C)NCC(O)COc1cccc2ccccc12 (stereo unspecified) [PROPRANOLOL],,> 180,,,,,Inhibition (Canis familiaris [20]): 68%
CC(C)(CNS(=O)(=O)c1ccccc1)NCC(O)COC(=O)c1ccccc1F.O=C(O)C(=O)O (stereo unspecified),7.9,15,,7,,1,Recovery time (Canis familiaris [21]): 6 min; Inhibition (Canis familiaris [22]): 43%
CC(C)(CNC(=O)C1CCCCC1)NCC(O)COC(=O)c1ccccc1F (stereo unspecified),7.2,,,7.7,,3,Recovery time (Canis familiaris [23]): 12 min; Inhibition (Canis familiaris [24]): 61%
CC(C)NCC(O)COC(=O)c1ccc2ccccc2c1 (stereo unspecified),6.6,,,6.4,,-2,Recovery time (Canis familiaris [25]): > 60 min; Inhibition (Canis familiaris [26]): 54%
CC(C)NCC(O)COC(=O)c1ccccc1Cl (stereo unspecified),,28,1.7,,,,remaining at 18 h [5]: 92%; half-life [27]: 12 min
CC(C)(C)NCC(O)COC(=O)c1ccc(F)cc1 (stereo unspecified),8,16,,7.3,66,-5,half-life [28]: 11.5 min
CC(C)(CNC(N)=O)NCC(O)COC(=O)c1ccccc1F (stereo unspecified) [FLESTOLOL],8.4,15,,8.1,2.5,-2,Recovery time (Canis familiaris [29]): 21 min; Inhibition (Canis familiaris [30]): 49%
CC(C)(C)NCC(O)COC(=O)c1ccccc1O (stereo unspecified),8,41,,7.1,31,-9,Inhibition (Canis familiaris [31]): 73%; Recovery time (Canis familiaris [32]): > 60 min
CC(=O)NCC(C)(C)NCC(O)COC(=O)c1ccccc1F (stereo unspecified),,7.5,,,,,Inhibition (Canis familiaris [33]): 61%; Recovery time (Canis familiaris [34]): 35 min
CC(C)NCC(O)COC(=O)c1ccccc1 (stereo unspecified),7.2,6.8,2.3,6.3,8,-7,Recovery time (Canis familiaris [35]): 26 min; Inhibition (Canis familiaris [36]): 63%
COc1ccc(CCNCC(O)COC(=O)c2ccccc2F)cc1OC (stereo unspecified),5.7,,,6.1,,2.5,Recovery time (Canis familiaris [37]): > 60 min; Inhibition (Canis familiaris [38]): 48%; remaining at 18 h [5]: 35%
